Screening results: PubChem BioAssay, The Scripps Research Institute Molecular Screening Center
Rows were chosen to be rich in hits. Some 3.3% of all compounds tested hit in one or more screens of this group.
SIAE inh = inhibitors of human sialic acid acetylesterase SIAE; Q9HAT2; SIAE FP-Rh probe binding, fluorescence polarization; inhibition, % at 9.66 µM; actives 0.69% (n = 370,000);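 active = inhibition above a cutoff: mean of compounds within the control limits plus 3 SD of those, cut at about 17% in these data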;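 also: 0% = plate median of compound wells and 100% = probe without SIAE protein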
PRMT1 inh = PRMT1 (human) inhibition, primary screen | Q99873 | recombinant PRMT1, activity-based probe fluorescence polarization | inhibition, % at 2.79 µM | actives 1.3% (n = 370,000);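 active = inhibition above about 21% made by adding two undisclosed values, limit read from the data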
Target sequence (Q99873 whole entry, looked up): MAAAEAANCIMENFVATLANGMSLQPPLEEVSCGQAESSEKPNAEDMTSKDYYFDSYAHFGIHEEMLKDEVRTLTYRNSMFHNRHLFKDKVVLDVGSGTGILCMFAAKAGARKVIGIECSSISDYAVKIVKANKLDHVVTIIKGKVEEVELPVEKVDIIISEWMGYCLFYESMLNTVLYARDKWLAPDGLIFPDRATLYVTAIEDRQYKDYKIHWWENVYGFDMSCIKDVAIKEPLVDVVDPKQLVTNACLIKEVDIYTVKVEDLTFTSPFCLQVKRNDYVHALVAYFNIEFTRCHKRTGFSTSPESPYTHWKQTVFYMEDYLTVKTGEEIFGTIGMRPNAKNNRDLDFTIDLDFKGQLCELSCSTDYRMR
UHRF1 binding = UHRF1 methyl-DNA binding inhibition; Q96T88; UHRF1 binding to methylated oligo, TR-FRET; inhibition, % at 4.4 µM; actives 0.75% (n = 370,000); AID 687016; in the data active = inhibition above about 21%;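 also: UHRF1 SRA domain binding a hemimethylated CpG hairpin DNA probe; 0% = median of test compound wells and 100% = reference inhibitor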
TDP2 absorb = blocks human TDP2 phosphodiesterase activity. actives 0.34% (n = 370,000). inhibition, % at 12.8 µM. recombinant TDP2, T5PNP hydrolysis, p-nitrophenol absorbance 415 nm. AID 720702. O95551;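 active = inhibition above the mean of all tested compounds plus 3 SD, set per campaign, cut at about 25% in these data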;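 also: 0% = DMSO with enzyme and 100% = buffer with substrate but no TDP2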
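Test system: human TDP2 enzyme; Input: 120 nM TDP2 per well; Buffer or medium: Mg2+-containing Tris-HCl buffer, pH 7.5; Reagent: 5 mM T5PNP; Dosing: 12.8 µM single point, 1% DMSO; Incubation: reaction 2 h, 37 °C; Detection: p-Nitrophenol epi absorbance; Read-out: % inhibition relative to enzyme-containing and enzyme-free wells; Replicates: single well per compound.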
LEDGF integ inh = blocks HIV-1 LEDGF/p75-dependent DNA integration. TR-FRET IN-LEDGF/p75 DNA integration, Eu/Cy5. inhibition, % at 3.7 µM. actives 0.64% (n = 370,000). AID 743269;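 active = inhibition above the screen-wide mean plus 3 SD, cut at about 13% in these data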;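 also: signal is the Cy5 over europium emission ratio at 671 and 618 nm; 0% = plate median of compound wells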
MBD2 inh = blocks human MBD2 binding to methylated DNA | Q9UBB5 | TR-FRET, MBD2 binding to methylated oligonucleotide | inhibition, % at 4.4 µM | actives 0.31% (n = 370,000); in the data active = inhibition above about 13%
TDP2 inh conf = confirmation of human TDP2 inhibitors | inhibition, % at 12.8 µM | shares compounds with TDP2 absorb | recombinant human TDP2, absorbance read-out | actives 22% (n = 1,100); in the data active = inhibition above about 25%;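 also: 0% = vehicle with enzyme and 100% = no enzyme buffer only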
* = called active by the depositor.

What do the screens show for `O=C(CSc1ncccn1)N1CCN(C(=O)CSc2ncccn2)CC1`?
SIAE inh: -2; PRMT1 inh: -3; UHRF1 binding: 0; TDP2 absorb: -3; LEDGF integ inh: -2; MBD2 inh: 4

What do the screens show for `COc1ccc(C(=O)NCC(O)CN2CCOCC2)cc1[N+](=O)[O-]` (stereo not drawn)?
SIAE inh: -2; PRMT1 inh: -2; UHRF1 binding: 2; TDP2 absorb: 25*; LEDGF integ inh: 0; MBD2 inh: -4; TDP2 inh conf: -2

What do the screens show for `COc1ccc(CN2C/C(=C/C3=CCCCC3)N(C(=O)OCc3ccccc3)C2=N)c(OC)c1`?
SIAE inh: -4; PRMT1 inh: -1; UHRF1 binding: -3; TDP2 absorb: -3; LEDGF integ inh: 6; MBD2 inh: -3

Results for O=C(Nc1cc2c3c(c1)CC(=O)N3CCC2)C1CCCCC1 ?
SIAE inh: -3; PRMT1 inh: 1; UHRF1 binding: -2; TDP2 absorb: 6; LEDGF integ inh: -3; MBD2 inh: 3

What do the screens show for `O=[N+]([O-])c1ncccc1OCCOc1ccc(Cl)cc1Cl`?
SIAE inh: 5; PRMT1 inh: 6; UHRF1 binding: 1; TDP2 absorb: 4; LEDGF integ inh: -1; MBD2 inh: 4

What do the screens show for `CC(=O)N1c2ccc(S(=O)(=O)NCC3CCC(C(=O)N4CCC(C)CC4)CC3)cc2CC1C` (stereo not drawn)?
SIAE inh: 9; PRMT1 inh: -2; UHRF1 binding: -1; TDP2 absorb: 28*; LEDGF integ inh: 3; MBD2 inh: 2; TDP2 inh conf: -2

Results for COC(=O)c1cc(NC(=O)c2cc3ccccc3o2)cc(C(=O)OC)c1 ?
SIAE inh: 7; PRMT1 inh: 0; UHRF1 binding: -1; TDP2 absorb: 26*; LEDGF integ inh: 2; MBD2 inh: -7; TDP2 inh conf: 1

Results for COc1cc(OC)c(OC)cc1CN1CCCC(C(=O)N2CCCCC2)C1 (stereo not drawn) ?
SIAE inh: 1; PRMT1 inh: 0; UHRF1 binding: 0; TDP2 absorb: 9; LEDGF integ inh: 1; MBD2 inh: -5

How did Cc1ccccc1NC(=O)c1ccccc1NC(=O)c1cccs1 do in these assays?
SIAE inh: 8; PRMT1 inh: 0; UHRF1 binding: -1; TDP2 absorb: 27*; LEDGF integ inh: 0; MBD2 inh: -2; TDP2 inh conf: 0

Results for COCN(C#N)c1nc(N(C)C)nc(N(C)C)n1 ?
SIAE inh: 2; PRMT1 inh: -2; UHRF1 binding: 45*; TDP2 absorb: 29*; LEDGF integ inh: 2; MBD2 inh: 0; TDP2 inh conf: 4

How did COC(=O)C1CN(Cc2cn(Cc3ccc(C)cc3)nn2)CCS(=O)(=O)N1Cc1ccc(F)cc1 (stereo not drawn) do in these assays?
SIAE inh: 1; PRMT1 inh: -4; UHRF1 binding: 11; TDP2 absorb: 3; LEDGF integ inh: 7; MBD2 inh: 2

What do the screens show for `CC1Sc2ccccc2N(Cc2ccccc2)C1=O` (stereo not drawn)?
SIAE inh: -1; PRMT1 inh: -4; UHRF1 binding: -1; TDP2 absorb: 6; LEDGF integ inh: -1; MBD2 inh: 0

What do the screens show for `CC(=O)c1ccc(NC2=C(N3CCOCC3)C(=O)c3ccccc3C2=O)cc1`?
SIAE inh: -2; PRMT1 inh: -3; UHRF1 binding: 0; TDP2 absorb: 54*; LEDGF integ inh: 5; MBD2 inh: -10; TDP2 inh conf: 38*

What do the screens show for `Cc1ccc(NC2=C(N3CCOCC3)C(=O)c3ccccc3C2=O)cc1`?
SIAE inh: -4; PRMT1 inh: 7; UHRF1 binding: 15; TDP2 absorb: 60*; LEDGF integ inh: 30*; MBD2 inh: 0; TDP2 inh conf: 51*

What do the screens show for `NS(=O)(=O)c1ccc(NC(=O)/C=C/c2ccco2)cc1`?
SIAE inh: -4; PRMT1 inh: 8; UHRF1 binding: 6; TDP2 absorb: 32*; LEDGF integ inh: 4; MBD2 inh: 4; TDP2 inh conf: 6

What do the screens show for `COC(=O)[C@@]12CCCCC3=C1N(CCC3)C(=O)[C@H]2CC(=O)N1CCCCC1`?
SIAE inh: -10; PRMT1 inh: -1; UHRF1 binding: 3; TDP2 absorb: -4; LEDGF integ inh: 3; MBD2 inh: 3

Results for CC(=O)c1c(C)oc2c1cc(NS(=O)(=O)c1ccc(C(=O)O)cc1)c1ccccc12 ?
SIAE inh: -8; PRMT1 inh: 0; UHRF1 binding: -2; TDP2 absorb: 29*; LEDGF integ inh: -2; MBD2 inh: -2; TDP2 inh conf: 3

Results for COc1cccc(C(C(=O)NC(C)(C)C)N(Cc2ccc(C)cc2)C(=O)CCC(=O)Nc2cc(C)on2)c1OC (stereo not drawn) ?
SIAE inh: -2; PRMT1 inh: 4; UHRF1 binding: -1; TDP2 absorb: 31*; LEDGF integ inh: 0; MBD2 inh: 1; TDP2 inh conf: -8

How did Nc1ccc2c(c1)C(=O)N(c1cccc3ccccc13)C2=O do in these assays?
SIAE inh: -5; PRMT1 inh: 0; UHRF1 binding: -3; TDP2 absorb: -8; LEDGF integ inh: -5; MBD2 inh: -1

How did CCOc1ccccc1NC(=O)c1nc(S(=O)(=O)Cc2ccccc2)ncc1Cl do in these assays?
SIAE inh: -4; PRMT1 inh: 8; UHRF1 binding: 18; TDP2 absorb: 1; LEDGF integ inh: 4; MBD2 inh: 3

How did CC(=O)Oc1c(/C=C(\C#N)C(N)=O)[nH]c2ccccc12 do in these assays?
SIAE inh: 3; PRMT1 inh: 19; UHRF1 binding: -15; TDP2 absorb: 32*; LEDGF integ inh: 8; MBD2 inh: -7; TDP2 inh conf: -1

Results for COC(=O)c1ccc(Cn2ccc3ccc(-c4ccc5ccn(C(=O)c6ccc(C)cc6)c5c4)cc32)cc1 ?
SIAE inh: -9; PRMT1 inh: -4; UHRF1 binding: 2; TDP2 absorb: -11; LEDGF integ inh: 3; MBD2 inh: 4

Results for CCOC(=O)C1=NOC(C(C)=O)(C(=O)N2CCOCC2)C1 (stereo not drawn) ?
SIAE inh: -3; PRMT1 inh: -1; UHRF1 binding: 2; TDP2 absorb: -1; LEDGF integ inh: -2; MBD2 inh: 1

What do the screens show for `Oc1ccc(C2=NNC(c3ccc(O)cc3)=NN2)cc1`?
SIAE inh: 2; PRMT1 inh: -4; UHRF1 binding: -2; TDP2 absorb: 28*; LEDGF integ inh: 1; MBD2 inh: -7; TDP2 inh conf: -1

How did O=C(Nc1ccc(Oc2cccc(C(F)(F)F)c2)nc1)c1ccco1 do in these assays?
SIAE inh: 6; PRMT1 inh: -1; UHRF1 binding: 1; TDP2 absorb: 0; LEDGF integ inh: 0; MBD2 inh: 0
